From PMC3517974 (ChemMedChem, 2009) come the findings set out here.

The format of data set [1] is in vitro ADME, rat. The settings on record: for log kplasma: hydrolysis constant in rat plasma.
Data set [2] in a line: In vitro stability in rat liver S9 fraction with NADPH-regenerating system. In kind it is in vitro ADME. The settings on record: for log kS9: hydrolysis constant in rat liver S9 fraction. An outline of the steps: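 S9 came from male Wistar rat liver (250–300 g), perfused with ice-cold 0.15 M KCl, homogenized 20% w/v in 0.01 M PBS pH 7.4, and spun at 9,000g. It was preincubated 5 min at 37 °C with NADPH-regenerating system (2 mM NADP+, 10 mM G6P, 0.4 U/mL G6PDH, 5 mM MgCl2), 2 mg/mL protein. Test compound was added at 1 µM (1% DMSO). Aliquots were acetonitrile-quenched and analyzed by RP-HPLC; t1/2 from pseudo-first-order constants, mean±SD of three.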

In turn, `CCCCNC(=O)Oc1ccc(OCc2ccccc2)cc1` [Compound 8, n-Butylcarbamic acid 4-benzyloxyphenyl ester] had a log kplasma in data set [1] of −2.68. Besides, the “log kS9” value in data set [2] was −1.00.

As to `NC(=O)c1cccc(-c2cccc(OC(=O)NC3CCCCC3)c2)c1` [Compound 9, cyclohexylcarbamic acid 3′-carbamoylbiphenyl-3-yl ester], in data set [1], the log kplasma was −1.68. Further, in data set [2], the “log kS9” value was −1.93. The half-life (in general, the time in which the quantity being followed falls by half) at 1 μM in data set [2] (male, Wistar, rat, liver S9 fraction, pH 7.4, half-life in rat liver S9 fraction, in vitro oxidative metabolism) is around 1 h.

In data set [1], `O=C(NC1CCCCC1)Oc1ccc(-c2ccccc2)cc1` [Compound 12, Cyclohexylcarbamic acid biphenyl-4-yl ester] had a log kplasma of −1.50. In data set [2], the “stability in rat liver S9 relative to regio isomer 1” value is 3 fold and the “log kS9” value is −1.44.

In data set [1], `O=C(NC1CCCCC1)Oc1ccc2ccccc2c1` [Compound 13, Cyclohexylcarbamic acid naphthalen-2-yl ester] had a log kplasma of −1.57. In addition, the “log kS9” value in data set [2] is listed as −0.86.

On to `O=C(NC1CCCCC1)Oc1cccc(-c2ccccc2)c1` [Compound 1], for which the “t1/2,inhib in rat plasma” value in data set [1] (coincubation with esterase inhibitor paraoxon 1 mM) worked out at 2.38 h. In data set [1], this compound returned a log kplasma of −1.79. In data set [2], the “log kS9” value is on record as −0.94.
